In ChEMBL document CHEMBL2046433, “Structure-activity relationships and optimization of 3,5-dichloropyridine derivatives as novel P2X(7) receptor antagonists” (J Med Chem, 2012):
pIC50: −log10 of the molar value.

The compounds below were run against T1, P2X purinoceptor 3 (Homo sapiens) (UniProt P56373) (assay: Antagonist activity at human P2X3 receptor expressed in Xenopus oocytes assessed as reduction in ATP-induced ion current at 10 uM). Details: Oocyte.
T1 sequence (whole entry): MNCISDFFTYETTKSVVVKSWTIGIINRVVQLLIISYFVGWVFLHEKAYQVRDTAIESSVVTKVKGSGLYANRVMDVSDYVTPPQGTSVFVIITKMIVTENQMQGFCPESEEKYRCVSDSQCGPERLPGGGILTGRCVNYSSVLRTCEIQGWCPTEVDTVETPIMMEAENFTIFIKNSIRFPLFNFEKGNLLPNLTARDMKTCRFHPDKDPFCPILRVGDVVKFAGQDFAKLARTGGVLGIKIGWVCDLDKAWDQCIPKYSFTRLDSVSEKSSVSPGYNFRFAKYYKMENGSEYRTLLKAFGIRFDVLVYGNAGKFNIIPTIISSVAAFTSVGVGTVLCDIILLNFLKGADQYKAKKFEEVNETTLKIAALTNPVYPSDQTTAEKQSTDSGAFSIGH
Type: functional, cell-based
Parameters: scale not given: the % may be the effect or the level left
How it was run: (§1)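 Two-electrode voltage clamp on Xenopus oocytes made to express the receptor by microinjection of capped cRNA. Currents were evoked by 2 μM ATP, and the test compound was given at 10 μM. The read-out is the percent reduction of the ATP-induced ion current.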
With CC12CC3CC(C)(C1)CC(C(=O)NNc1c(Cl)cncc1Cl)(C3)C2 the Activity was 10%.

The compounds below were run against T2, P2X purinoceptor 7 (Homo sapiens) (UniProt Q99572) (assay: Antagonist activity at human P2X7 receptor expressed in HEK293 cells assessed as inhibition of BzATP-induced ethidium bromide uptake at 20 uM after 2 hrs by fluorescence analysis). Details: not given.
T2 sequence (whole entry): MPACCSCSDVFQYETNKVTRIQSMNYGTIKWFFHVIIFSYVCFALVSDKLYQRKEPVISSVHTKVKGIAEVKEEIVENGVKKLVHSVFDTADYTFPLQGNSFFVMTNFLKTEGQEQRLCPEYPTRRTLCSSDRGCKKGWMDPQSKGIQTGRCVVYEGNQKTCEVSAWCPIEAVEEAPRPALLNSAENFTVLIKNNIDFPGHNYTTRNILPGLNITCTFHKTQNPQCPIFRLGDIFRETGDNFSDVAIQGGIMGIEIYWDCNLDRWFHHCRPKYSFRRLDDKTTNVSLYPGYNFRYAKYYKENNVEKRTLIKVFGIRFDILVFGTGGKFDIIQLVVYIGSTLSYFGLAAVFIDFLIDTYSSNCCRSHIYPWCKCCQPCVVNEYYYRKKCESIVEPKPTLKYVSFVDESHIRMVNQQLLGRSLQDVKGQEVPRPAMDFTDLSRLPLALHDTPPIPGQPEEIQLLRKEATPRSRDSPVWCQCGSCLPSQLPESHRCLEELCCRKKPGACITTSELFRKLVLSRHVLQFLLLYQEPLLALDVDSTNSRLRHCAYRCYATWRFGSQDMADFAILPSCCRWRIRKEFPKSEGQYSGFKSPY
Type: functional, cell-based
For O=C(Cc1ccncc1)NNc1c(Cl)cncc1Cl, the inhibition was less than 20%.

Each compound was assayed against T3, P2X purinoceptor 7 (Homo sapiens, UniProt Q99572) (assay: Antagonist activity at human P2X7 receptor in human THP1 cells assessed as inhibition of BzATP-induced IL-1beta release pretreated for 30 mins before bzATP challenge measured after 30 mins by ELISA). Details: not given.
T3 sequence (Q99572 whole entry): T2 sequence (whole entry)
O=C(CCC1CCCCC1)NNc1c(Cl)cncc1Cl showed a pIC50 of 7.25. For O=C(NNc1c(Cl)cncc1Cl)C1C2CC3CC(C2)C(Br)C1C3 (configuration not stated), the pIC50 was 8.89. CC12CC3CC(C)(C1)CC(C(=O)NNc1c(Cl)cncc1Cl)(C3)C2 showed a pIC50 of 8.04. For O=C(CC1CCCCCC1)NNc1c(Cl)cncc1Cl, the pIC50 was 7.38. With O=C(CCc1ccccc1)NNc1c(Cl)cncc1Cl the pIC50 was 6.49. For O=C(NNc1c(Cl)cncc1Cl)C1C2CC3CC(C2)CC1C3 (configuration not stated), the pIC50 was 6.89. Work on CN([C@@H](Cc1ccc(OS(=O)(=O)c2cccc3cnccc23)cc1)C(=O)N1CCN(c2ccccc2)CC1)S(=O)(=O)c1cccc2cnccc12 yielded a pIC50 of 6.92.

These compounds were tested against T4, P2X purinoceptor 1 (Mus musculus) (UniProt P51576) (assay: Antagonist activity at mouse P2X1 receptor expressed in Xenopus oocytes assessed as reduction in ATP-induced ion current at 10 uM). Details: Oocyte.
T4 sequence (whole entry): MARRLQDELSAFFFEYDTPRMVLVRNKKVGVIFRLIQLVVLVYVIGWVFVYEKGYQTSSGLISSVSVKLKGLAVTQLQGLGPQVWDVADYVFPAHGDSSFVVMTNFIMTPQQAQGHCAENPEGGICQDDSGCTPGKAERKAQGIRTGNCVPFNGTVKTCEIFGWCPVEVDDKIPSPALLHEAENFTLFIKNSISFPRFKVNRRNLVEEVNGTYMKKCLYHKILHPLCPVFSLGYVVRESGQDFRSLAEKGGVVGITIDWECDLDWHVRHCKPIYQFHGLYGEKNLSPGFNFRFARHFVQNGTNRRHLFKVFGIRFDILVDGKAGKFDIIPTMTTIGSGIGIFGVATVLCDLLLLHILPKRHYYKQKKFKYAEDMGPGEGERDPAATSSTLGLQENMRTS
Type: functional, cell-based
Parameters: scale not given: the % may be the effect or the level left
How it was run: as §1
CC12CC3CC(C)(C1)CC(C(=O)NNc1c(Cl)cncc1Cl)(C3)C2 gave an Activity of 10%.

What follows are compounds tested against T2, P2X purinoceptor 7 (Homo sapiens) (assay: Antagonist activity at human P2X7 receptor expressed in HEK293 cells assessed as inhibition of BzATP-induced ethidium bromide uptake at 10 uM after 2 hrs by fluorescence analysis). Details: not given.
CN(Nc1c(Cl)cncc1Cl)C(=O)CCc1ccccc1 gave an inhibition of less than 20%. O=C(CCc1ccc(O)cc1)NNc1c(Cl)cncc1Cl was tested, and the inhibition was less than 20%. Work on O=C(CCc1ccccc1)NNc1ccncc1 yielded an inhibition of less than 20%. Compound O=C(CCc1ccccc1)NNc1c(F)cncc1F has an inhibition of less than 20%. O=C(Cc1cccc2ccccc12)NNc1c(Cl)cncc1Cl showed an inhibition of less than 20%. O=C(CCc1ccccc1)Nc1c(Cl)cncc1Cl showed an inhibition of less than 20%. Compound O=C(NCc1ccccc1)NNc1c(Cl)cncc1Cl has an inhibition of less than 20%. Compound O=C(NNc1c(Cl)cncc1Cl)C1CC2C=CC1C2 (configuration not stated) has an inhibition of less than 20%. O=C(/C=C/c1ccccc1)NNc1c(Cl)cncc1Cl was tested, and the inhibition was less than 20%. Compound O=C(CCc1ccccc1)NNc1c(F)cccc1F has an inhibition of less than 20%. O=C(NNc1c(Cl)cncc1Cl)c1ccccc1 gave an inhibition of less than 20%. In the case of O=C(Cc1ccc2ccccc2c1)NNc1c(Cl)cncc1Cl, the inhibition was less than 20%. O=C(CCc1ccccc1)NNc1cc(Cl)nc(Cl)c1 showed an inhibition of less than 20%. For Clc1cncc(Cl)c1NNCCCc1ccccc1, the inhibition was less than 20%. O=C(NNc1c(Cl)cncc1Cl)c1cc2ccccc2[nH]1 gave an inhibition of less than 20%.

The compounds below were run against T3, P2X purinoceptor 7 (assay: Antagonist activity at human P2X7 receptor expressed in HEK293 cells assessed as inhibition of BzATP-induced ethidium bromide uptake after 2 hrs by fluorescence analysis). Details: not given.
Type: functional, cell-based
For O=C(CCC1CCCCC1)NNc1c(Cl)cncc1Cl, the pIC50 was 6.89. O=C(CCCc1ccccc1)NNc1c(Cl)cncc1Cl showed a pIC50 of 6.11. Work on COc1ccc(CCC(=O)NNc2c(Cl)cncc2Cl)cc1 yielded a pIC50 of 5.82. Work on O=C(NNc1c(Cl)cncc1Cl)C1Cc2ccccc21 (racemic) yielded a pIC50 of 6.49. For O=C(NNc1c(Cl)cncc1Cl)C1C2CC3CC(C2)C(Br)C1C3 (configuration not stated), the pIC50 was 8.31. CC12CC3CC(C)(C1)CC(C(=O)NNc1c(Cl)cncc1Cl)(C3)C2 showed a pIC50 of 7.89. O=C(CCc1ccc(Cl)cc1)NNc1c(Cl)cncc1Cl showed a pIC50 of 5.96. O=C(NNc1c(Cl)cncc1Cl)OCc1ccccc1 showed a pIC50 of 6.43. In the case of Cc1ccc(CCC(=O)NNc2c(Cl)cncc2Cl)cc1, the pIC50 was 5.85. In the case of O=C(CC1C2CC3CC(C2)CC1C3)NNc1c(Cl)cncc1Cl (configuration not stated), the pIC50 was 6.47. O=C(CC1CCCCCC1)NNc1c(Cl)cncc1Cl gave a pIC50 of 6.70. Work on O=C(CCc1ccc(F)cc1)NNc1c(Cl)cncc1Cl yielded a pIC50 of 6.05. For O=C(CCc1ccccc1)NNc1c(Cl)cccc1Cl, the pIC50 was 5.85. O=C(CCCCc1ccccc1)NNc1c(Cl)cncc1Cl was tested, and the pIC50 was 5.92. In the case of O=C(CCc1ccccc1)NNc1c(Cl)cncc1Cl, the pIC50 was 6.19. Compound O=C(CCCCCCc1ccccc1)NNc1c(Cl)cncc1Cl has a pIC50 of 6.02. O=C(CCC1CCCC1)NNc1c(Cl)cncc1Cl was tested, and the pIC50 was 6.42. With O=C(CCCCCc1ccccc1)NNc1c(Cl)cncc1Cl the pIC50 was 5.72. With Cc1cccc(C)c1NNC(=O)CCc1ccccc1 the pIC50 was 6.05. O=C(NNc1c(Cl)cncc1Cl)C1CCc2ccccc2C1 (racemic) gave a pIC50 of 5.96. For O=C(NNc1c(Cl)cncc1Cl)C1C2CC3CC(C2)CC1C3 (configuration not stated), the pIC50 was 7.11. O=C(Cc1ccc(Cl)cc1Cl)NNc1c(Cl)cncc1Cl showed a pIC50 of 5.60. In the case of O=C(CCCC1CCCCC1)NNc1c(Cl)cncc1Cl, the pIC50 was 6.44. O=C(NNc1c(Cl)cncc1Cl)C12CC3CC(CC1C3)C2 was tested, and the pIC50 was 5.85. O=C(NNc1c(Cl)cncc1Cl)C1Cc2ccccc2C1 was tested, and the pIC50 was 5.38. O=C(CC1CCCCC1)NNc1c(Cl)cncc1Cl gave a pIC50 of 6.14. For CN([C@@H](Cc1ccc(OS(=O)(=O)c2cccc3cnccc23)cc1)C(=O)N1CCN(c2ccccc2)CC1)S(=O)(=O)c1cccc2cnccc12, the pIC50 was 6.55. Work on O=C(CCc1cccc2ccccc12)NNc1c(Cl)cncc1Cl yielded a pIC50 of 5.92. With O=C(Cc1ccc(Cl)cc1)NNc1c(Cl)cncc1Cl the pIC50 was 6.21. O=C(Cc1ccccc1)NNc1c(Cl)cncc1Cl was tested, and the pIC50 was 5.96. O=C(NNc1c(Cl)cncc1Cl)C1CC2CCC1C2 (configuration not stated) gave a pIC50 of 5.55. O=C(CC1CC2CCC1C2)NNc1c(Cl)cncc1Cl (configuration not stated) showed a pIC50 of 6.68.
